In ChEMBL document CHEMBL1148177, “Starfish saponins, Part 50. Steroidal glycosides from the Okinawan starfish Nardoa tuberculata” (1993) one finds LD50, MIC and Activity data, which are given here for seven molecules.

Activity calls are given as the source filed them. The calls are words filed in the database; no cut-off is given here.

The subject of experiment [1] is Sphaerechinus granularis. Kind of experiment: Inhibition of sea urchin egg fertilization after 10 mins. It counts as functional. The gist of the method: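 Sphaerechinus granularis eggs, each experiment using eggs from a single female, about 50,000 eggs/ml. Eggs were treated 10 min with compound in MeOH-H2O (20:80), diluted five-fold with filtered sea water and fertilized. Controls were handled the same way. Cleavage was checked by light microscopy in vivo at 10 min and 2 h. Values are given as LD50 (M).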

Another experiment has as its system Cladosporium cucumerinum. Kind of experiment: Antifungal activity against Cladosporium cucumerinum. It counts as functional. The gist of the method: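 Direct bioautography on TLC: samples spotted on TLC plates, then sprayed with a suspension of Cladosporium cucumerinum. Activity is recorded as the minimum inhibition dose in μg spotted.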
Experiment [2] concerns Sphaerechinus granularis. In words: Inhibition of sea urchin egg fertilization at <10 uM after 10 mins.

For the molecule `CC(C)[C@@H](O)CC[C@@H](C)[C@H]1C[C@@H](O)[C@@H]2[C@]1(C)CC[C@@H]1[C@@]3(C)CC[C@H](O)[C@H](O)[C@@H]3[C@@H](O)C[C@]12O`, the LD50 with Sphaerechinus granularis [1] is on record as 1 ×10⁻⁶ M.

`CC(C)[C@@H](O)CC[C@@H](C)[C@H]1C[C@@H](O)[C@@H]2[C@]1(C)CC[C@@H]1[C@@]3(C)CC[C@H](O)C[C@@H]3[C@@H](O)C[C@]12O` yielded an MIC in the experiment on Cladosporium cucumerinum of 3 µg. In the experiment with Sphaerechinus granularis [2], the outcome was inactive.

`CO[C@H]1[C@H](O[C@H]2[C@H](OCC[C@@H](CC[C@@H](C)[C@H]3[C@@H](O)[C@@H](O)[C@@H]4[C@]3(C)CC[C@@H]3[C@@]5(C)CC[C@H](O)[C@H](O)[C@@H]5[C@@H](O)C[C@]34O)C(C)C)OC[C@@H](O)[C@@H]2O)OC[C@@H](O)[C@@H]1O` [HALITYLOSIDE A] displayed an MIC in the experiment with Cladosporium cucumerinum of 40 µg. In the experiment on Sphaerechinus granularis [1], this molecule came in with an LD50 of 1 ×10⁻⁵ M.

In the case of `CO[C@H]1[C@H](O[C@H]2[C@H](OCC[C@@H](CC[C@@H](C)[C@H]3[C@@H](O)[C@@H](O)[C@@H]4[C@]3(C)CC[C@@H]3[C@@]5(C)CC[C@H](O)C[C@@H]5[C@@H](O)C[C@]34O)C(C)C)OC[C@@H](O)[C@@H]2O)OC[C@@H](O)[C@@H]1O` [HALITYLOSIDE B], the LD50 in the experiment with Sphaerechinus granularis [1] came out at 1 ×10⁻⁵ M.

Molecule `CO[C@H]1[C@H](O[C@H]2[C@H](O[C@@H](CC[C@@H](C)[C@H]3C[C@@H](O)[C@@H]4[C@]3(C)CC[C@@H]3[C@@]5(C)CC[C@H](O)[C@H](O)[C@@H]5[C@@H](O)C[C@]34O)C(C)C)O[C@@H](CO)[C@@H]2O)OC[C@@H](OC)[C@@H]1O` [HALITYLOSIDE D] gave an LD50 in the experiment with Sphaerechinus granularis [1] of 1 ×10⁻⁶ M.

As for `CO[C@H]1[C@H](O[C@H]2[C@H](O[C@@H](CC[C@@H](C)[C@H]3C[C@@H](O)[C@@H]4[C@]3(C)CC[C@@H]3[C@@]5(C)CC[C@H](O)C[C@@H]5[C@@H](O)C[C@]34O)C(C)C)O[C@@H](CO)[C@@H]2O)OC[C@@H](OC)[C@@H]1O` [HALITYLOSIDE E], the MIC in the experiment on Cladosporium cucumerinum came to 10 µg. This molecule also gave an LD50 in the experiment with Sphaerechinus granularis [1] of 1 ×10⁻⁷ M.

Turning to `CO[C@H]1[C@H](O[C@H]2[C@H](O[C@@H](CC[C@@H](C)[C@H]3C[C@@H](O)[C@@H]4[C@]3(C)CC[C@@H]3[C@@]5(C)CC[C@H](O)C[C@@H]5[C@H](O)C[C@]34O)C(C)C)O[C@@H](CO)[C@@H]2O)OC[C@@H](OC)[C@@H]1O` [HALITYLOSIDE F], the MIC in the experiment with Cladosporium cucumerinum was found to be 5 µg. In addition, the LD50 in the experiment with Sphaerechinus granularis [1] is listed as 1 ×10⁻⁶ M.
